Measured values of several laboratories.
Protocols differ between the studies behind these lines.
Cell line: MOLM-13
Observed: cell growth or viability

| SMILES | assay | setting | measurement | result |
| --- | --- | --- | --- | --- |
| c1cc(-c2cc3ncc(OCC4CCNCC4)nc3cc2-c2cccc(N3CCCCC3)c2)cc(N2CCCCC2)c1 | XTT | 7 days | EC50 | 1400 nM |
| CC(C)(C)[C@H](N)C(=O)Nc1ccccc1/N=c1\cc(-c2ccc3c(c2)OCCO3)oc2cc(F)ccc12 | CCK-8 | 1 µM | inhibition | 6.65% |
| Cc1n[nH]c2ccc3nc(-c4ccc(C(=O)NCCN(C)C)cc4)c4c(c3c12)CCCCC4 |  | 72 h | GI50 | 187 nM |
| NCCCC(=O)Nc1ccccc1/N=c1\cc(-c2ccc3c(c2)OCO3)oc2ccccc12 | CCK-8 | 1 µM | inhibition | 0.08% |
| c1cc(N2CCC(N3CCOCC3)CC2)ccc1Nc1ccc2ncc(OCC3CCNCC3)nc2c1 | XTT | 7 days | EC50 | > 30000 nM |
| NCC(=O)Nc1ccccc1/N=c1\cc(-c2ccc3c(c2)OCO3)oc2ccccc12 | CCK-8 | 1 µM | inhibition | 1.52% |
| CN(C)CCNC(=O)c1ccc(-c2nc3ccc4[nH]ncc4c3c3c2CCCC3)c(F)c1 |  | 72 h | GI50 | 262 nM |
| c1ccc(Oc2ccc(Nc3ccc4ncc(OCC5CCNCC5)nc4c3)cc2)cc1 | XTT | 7 days | EC50 | 1400 nM |
| Cc1n[nH]c2ccc3nc(-c4ccc(C(=O)NCCN(C)C)cc4)c4c(c3c12)CCCC4 |  | 72 h | GI50 | 54 nM |
| C[C@H](N)C(=O)Nc1ccccc1/N=c1\cc(-c2ccc3c(c2)OCCO3)oc2c(N)cccc12 | CCK-8 | 1 µM | inhibition | 3.7% |
| CC1(C)CCC(CN2CCN(c3ccc(C(=O)NS(=O)(=O)c4ccc(NCC5CCOCC5)c([N+](=O)[O-])c4)c(Oc4cnc5[nH]ccc5c4)c3)CC2)=C(c2ccc(Cl)cc2)C1 |  |  | GI50 | 10 nM |
| COc1ccc2/c(=N/c3ccccc3NC(=O)[C@@H](N)C(C)(C)C)cc(-c3ccc4c(c3)OCCO4)oc2c1 | CCK-8 | 1 µM | inhibition | 2.86% |
| Cc1n[nH]c2ccc3nc(-c4ccc(C(=O)NCCN(C)C)cc4F)c4c(c3c12)CCCCC4 |  | 72 h | GI50 | 150 nM |
| Fc1ccc(Oc2ccc(Nc3ccc4ncc(OCC5CCNCC5)nc4c3)cc2)cc1 | XTT | 7 days | EC50 | 1600 nM |
| Cc1cc2c(C(=O)O)cccc2n1-c1nc2c(c(NCc3ccccc3)n1)CCCN2 |  | 72 h | IC50 | 400 nM |
